Laboratory results reported in ChEMBL document CHEMBL1158444 (J Med Chem, 2009).
Activity calls are given as the source filed them. The rule behind the calls is not given here.

Assays:
[1] = target: T1, Metabotropic glutamate receptor 4 (Homo sapiens, UniProt Q14833); experiment: Activity at human mGluR4 receptor expressed in CHO cells assessed as effect on calcium mobilization; type: functional, cell-based
[2] = target: Metabotropic glutamate receptor 4 (Rattus norvegicus, UniProt P31423); experiment: Activity at rat mGluR4 receptor expressed in HEK293 cells assessed as effect on thallium flux
Metabotropic glutamate receptor 4 (Rattus norvegicus, UniProt P31423), sequence (P31423 whole entry): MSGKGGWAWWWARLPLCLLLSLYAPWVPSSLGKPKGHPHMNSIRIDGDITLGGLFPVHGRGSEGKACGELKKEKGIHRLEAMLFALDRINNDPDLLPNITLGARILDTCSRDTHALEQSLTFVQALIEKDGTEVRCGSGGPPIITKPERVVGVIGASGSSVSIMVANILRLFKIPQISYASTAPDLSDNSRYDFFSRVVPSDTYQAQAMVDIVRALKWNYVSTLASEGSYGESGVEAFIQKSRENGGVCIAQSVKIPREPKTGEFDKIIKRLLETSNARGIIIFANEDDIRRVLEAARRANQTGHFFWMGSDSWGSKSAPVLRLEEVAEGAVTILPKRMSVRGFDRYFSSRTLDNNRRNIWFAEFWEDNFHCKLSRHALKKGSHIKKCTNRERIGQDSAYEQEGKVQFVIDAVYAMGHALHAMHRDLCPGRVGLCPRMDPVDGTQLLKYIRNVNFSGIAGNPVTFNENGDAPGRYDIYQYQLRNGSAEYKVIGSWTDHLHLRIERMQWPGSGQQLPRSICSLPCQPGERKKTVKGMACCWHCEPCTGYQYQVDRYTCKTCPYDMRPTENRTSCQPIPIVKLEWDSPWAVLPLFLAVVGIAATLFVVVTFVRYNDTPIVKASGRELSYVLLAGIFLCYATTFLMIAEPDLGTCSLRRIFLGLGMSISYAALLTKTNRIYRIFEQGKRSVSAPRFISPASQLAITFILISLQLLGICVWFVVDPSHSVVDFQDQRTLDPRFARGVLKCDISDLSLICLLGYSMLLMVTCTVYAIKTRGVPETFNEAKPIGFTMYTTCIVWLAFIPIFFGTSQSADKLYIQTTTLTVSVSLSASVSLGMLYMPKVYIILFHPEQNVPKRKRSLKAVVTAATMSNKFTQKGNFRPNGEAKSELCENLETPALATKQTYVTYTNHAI

[3] = target: Metabotropic glutamate receptor 4 (Rattus norvegicus) (UniProt P31423); experiment: Activity at rat mGluR4 expressed in HEK293 cells coexpressing Gqi5 protein assessed as fold shifting of glutamate-induced response to left at 30 uM; type: cell-based
Metabotropic glutamate receptor 4 (Rattus norvegicus), sequence (P31423 whole entry): as above

[4] = target: T1, Metabotropic glutamate receptor 4; experiment: Activity at human mGluR4 expressed in CHO cells coexpressing Gqi5 protein assessed as fold shifting of glutamate-induced response to left at 30 uM; type: cell-based
[5] = target: T1, Metabotropic glutamate receptor 4; experiment: Activity at human mGluR4 receptor expressed in CHO cells assessed as effect on calcium mobilization relative to glutamate; type: functional, cell-based
[6] = target: Metabotropic glutamate receptor 4 (Rattus norvegicus) (UniProt P31423); experiment: Activity at rat mGluR4 receptor expressed in HEK293 cells assessed as effect on thallium flux relative to glutamate; type: cell-based
[7] = target: Metabotropic glutamate receptor 2 (Homo sapiens) (UniProt Q14416); experiment: Activity at human mGluR2
Metabotropic glutamate receptor 2 (Homo sapiens), sequence (Q14416 19-872 limits assumed): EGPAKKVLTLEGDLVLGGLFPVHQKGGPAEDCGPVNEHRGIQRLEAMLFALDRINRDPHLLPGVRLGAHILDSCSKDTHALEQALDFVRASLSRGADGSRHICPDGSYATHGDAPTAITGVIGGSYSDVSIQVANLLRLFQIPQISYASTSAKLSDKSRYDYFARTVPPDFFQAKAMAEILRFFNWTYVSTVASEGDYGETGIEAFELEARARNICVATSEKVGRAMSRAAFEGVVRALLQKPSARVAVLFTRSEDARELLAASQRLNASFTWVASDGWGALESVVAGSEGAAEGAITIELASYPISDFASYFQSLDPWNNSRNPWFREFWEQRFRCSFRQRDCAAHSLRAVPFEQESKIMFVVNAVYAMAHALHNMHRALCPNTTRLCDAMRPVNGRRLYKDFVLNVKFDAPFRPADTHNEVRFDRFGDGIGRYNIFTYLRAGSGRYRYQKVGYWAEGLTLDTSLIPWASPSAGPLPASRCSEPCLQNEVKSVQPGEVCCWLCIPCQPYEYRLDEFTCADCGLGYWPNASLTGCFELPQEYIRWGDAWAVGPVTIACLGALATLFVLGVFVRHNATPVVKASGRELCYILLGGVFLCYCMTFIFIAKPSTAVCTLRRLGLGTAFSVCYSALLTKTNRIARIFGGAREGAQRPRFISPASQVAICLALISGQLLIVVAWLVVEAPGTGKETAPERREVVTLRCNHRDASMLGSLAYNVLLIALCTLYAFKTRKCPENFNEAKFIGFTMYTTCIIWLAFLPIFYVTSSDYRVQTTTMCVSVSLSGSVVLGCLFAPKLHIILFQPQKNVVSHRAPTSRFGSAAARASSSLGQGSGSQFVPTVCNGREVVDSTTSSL

[8] = target: Metabotropic glutamate receptor 5 (Homo sapiens) (UniProt P41594); experiment: Activity at human mGluR5
Metabotropic glutamate receptor 5 (Homo sapiens), sequence (P41594 21-1212 limits assumed): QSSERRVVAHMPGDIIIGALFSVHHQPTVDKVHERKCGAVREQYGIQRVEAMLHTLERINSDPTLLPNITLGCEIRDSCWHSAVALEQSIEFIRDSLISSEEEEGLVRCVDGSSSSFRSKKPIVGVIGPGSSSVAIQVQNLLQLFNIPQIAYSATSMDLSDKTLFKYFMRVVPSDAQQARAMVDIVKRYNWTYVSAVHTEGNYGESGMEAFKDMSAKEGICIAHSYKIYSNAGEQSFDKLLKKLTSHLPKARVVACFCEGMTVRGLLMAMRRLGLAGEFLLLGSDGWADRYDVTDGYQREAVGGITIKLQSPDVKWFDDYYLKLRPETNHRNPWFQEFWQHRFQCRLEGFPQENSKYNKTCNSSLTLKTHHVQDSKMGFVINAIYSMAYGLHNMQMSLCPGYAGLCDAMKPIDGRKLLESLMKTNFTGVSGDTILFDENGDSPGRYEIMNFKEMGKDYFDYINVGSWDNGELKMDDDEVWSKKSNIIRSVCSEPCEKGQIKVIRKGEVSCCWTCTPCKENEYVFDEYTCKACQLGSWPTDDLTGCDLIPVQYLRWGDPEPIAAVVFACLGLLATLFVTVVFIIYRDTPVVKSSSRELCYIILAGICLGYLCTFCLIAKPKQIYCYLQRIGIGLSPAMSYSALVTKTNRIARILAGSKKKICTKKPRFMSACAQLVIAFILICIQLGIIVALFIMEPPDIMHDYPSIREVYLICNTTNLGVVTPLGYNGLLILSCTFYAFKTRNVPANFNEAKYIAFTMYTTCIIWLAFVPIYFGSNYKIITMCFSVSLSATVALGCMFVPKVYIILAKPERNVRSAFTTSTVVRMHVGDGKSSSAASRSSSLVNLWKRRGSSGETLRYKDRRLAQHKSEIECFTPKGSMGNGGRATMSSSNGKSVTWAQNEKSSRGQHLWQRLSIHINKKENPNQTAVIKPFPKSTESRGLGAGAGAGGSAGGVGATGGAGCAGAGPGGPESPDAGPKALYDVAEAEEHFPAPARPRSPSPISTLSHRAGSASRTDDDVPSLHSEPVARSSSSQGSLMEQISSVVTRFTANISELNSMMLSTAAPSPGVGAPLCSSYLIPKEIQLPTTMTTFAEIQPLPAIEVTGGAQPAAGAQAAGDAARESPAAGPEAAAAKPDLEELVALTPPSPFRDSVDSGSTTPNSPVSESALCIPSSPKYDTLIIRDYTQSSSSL

[9] = AUC in Sprague-Dawley rat brain at 10 mg/kg, ip; type: ADME, organism-based; parameters: dose 10 mg/kg, route intraperitoneal
Summary of the method: (§1)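 Rats dosed intraperitoneally at 10mg/kg with the hydrochloride salt, given as an aqueous microsuspension containing 10% tween 80. Compound levels in brain and plasma were measured at 0.5, 1 and 8 h after administration.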

Plasma [10] = experiment: Fraction unbound in human plasma by at […]; type: ADME, cell-free
[11] = Cmax in Sprague-Dawley rat brain at 10 mg/kg, ip; type: ADME, organism-based; parameters: dose 10 mg/kg, route intraperitoneal; summary of the method: as §1
Plasma [12] = experiment: Half life in Sprague-Dawley rat plasma at 10 mg/kg, ip; type: ADME, organism-based; parameters: dose 10 mg/kg, route intraperitoneal; conditions: in vivo; summary of the method: as §1
[13] = Metabolic stability in rat liver microsomes after 1 hr; type: ADME, Microsome; conditions: read-out: Stability
[14] = target: Metabotropic glutamate receptor 1 (Homo sapiens) (UniProt Q13255); experiment: Activity at human mGluR1
[15] = Apparent oral clearance in Sprague-Dawley rat at 10 mg/kg, ip; type: ADME, organism-based; parameters: dose 10 mg/kg; conditions: in vivo; summary of the method: as §1
[16] = Metabolic stability in human liver microsomes after 1 hr; type: ADME, Microsome; conditions: read-out: Stability
[17] = target: Metabotropic glutamate receptor 3 (Homo sapiens) (UniProt Q14832); experiment: Activity at human mGluR3
Metabotropic glutamate receptor 3 (Homo sapiens), sequence (Q14832 23-879 limits assumed): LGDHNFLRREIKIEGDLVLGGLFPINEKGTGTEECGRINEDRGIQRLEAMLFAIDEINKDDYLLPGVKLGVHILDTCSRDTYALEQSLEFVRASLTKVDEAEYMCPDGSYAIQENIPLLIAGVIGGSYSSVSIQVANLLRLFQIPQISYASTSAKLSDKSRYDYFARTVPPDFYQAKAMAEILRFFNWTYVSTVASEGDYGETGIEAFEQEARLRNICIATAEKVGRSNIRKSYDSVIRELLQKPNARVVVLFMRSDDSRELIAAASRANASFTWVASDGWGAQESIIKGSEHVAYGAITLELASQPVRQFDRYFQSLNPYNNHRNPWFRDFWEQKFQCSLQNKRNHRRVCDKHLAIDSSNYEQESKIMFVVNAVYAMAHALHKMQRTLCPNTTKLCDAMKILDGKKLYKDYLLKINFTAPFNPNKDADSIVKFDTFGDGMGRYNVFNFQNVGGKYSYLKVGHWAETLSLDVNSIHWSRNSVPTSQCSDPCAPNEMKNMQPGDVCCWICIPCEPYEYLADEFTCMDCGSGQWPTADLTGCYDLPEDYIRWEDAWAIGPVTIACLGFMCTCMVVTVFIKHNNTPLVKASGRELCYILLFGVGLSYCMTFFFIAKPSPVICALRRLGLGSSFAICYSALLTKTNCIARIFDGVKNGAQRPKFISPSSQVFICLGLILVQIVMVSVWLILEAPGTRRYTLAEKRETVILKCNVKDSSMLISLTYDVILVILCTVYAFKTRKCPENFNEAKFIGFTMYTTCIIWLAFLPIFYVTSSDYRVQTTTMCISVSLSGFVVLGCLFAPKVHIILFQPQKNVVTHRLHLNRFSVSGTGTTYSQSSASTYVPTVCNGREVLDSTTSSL

Plasma [18] = experiment: Cmax in Sprague-Dawley rat plasma at 10 mg/kg, ip; type: ADME, organism-based; parameters: dose 10 mg/kg, route intraperitoneal; conditions: in vivo
Plasma [19] = experiment: Fraction unbound in rat plasma by at […]; type: ADME, cell-free
Plasma [20] = experiment: AUC in Sprague-Dawley rat plasma at 10 mg/kg, ip; type: ADME, organism-based; parameters: dose 10 mg/kg, route intraperitoneal; conditions: in vivo
Brain = experiment: Half life in Sprague-Dawley rat brain at 10 mg/kg, ip; type: ADME, organism-based; parameters: dose 10 mg/kg, route intraperitoneal; conditions: in vivo; summary of the method: as §1
[21] = target: Metabotropic glutamate receptor 7 (Homo sapiens) (UniProt Q14831); experiment: Activity at human mGluR7
Metabotropic glutamate receptor 7 (Homo sapiens), sequence (Q14831 whole entry): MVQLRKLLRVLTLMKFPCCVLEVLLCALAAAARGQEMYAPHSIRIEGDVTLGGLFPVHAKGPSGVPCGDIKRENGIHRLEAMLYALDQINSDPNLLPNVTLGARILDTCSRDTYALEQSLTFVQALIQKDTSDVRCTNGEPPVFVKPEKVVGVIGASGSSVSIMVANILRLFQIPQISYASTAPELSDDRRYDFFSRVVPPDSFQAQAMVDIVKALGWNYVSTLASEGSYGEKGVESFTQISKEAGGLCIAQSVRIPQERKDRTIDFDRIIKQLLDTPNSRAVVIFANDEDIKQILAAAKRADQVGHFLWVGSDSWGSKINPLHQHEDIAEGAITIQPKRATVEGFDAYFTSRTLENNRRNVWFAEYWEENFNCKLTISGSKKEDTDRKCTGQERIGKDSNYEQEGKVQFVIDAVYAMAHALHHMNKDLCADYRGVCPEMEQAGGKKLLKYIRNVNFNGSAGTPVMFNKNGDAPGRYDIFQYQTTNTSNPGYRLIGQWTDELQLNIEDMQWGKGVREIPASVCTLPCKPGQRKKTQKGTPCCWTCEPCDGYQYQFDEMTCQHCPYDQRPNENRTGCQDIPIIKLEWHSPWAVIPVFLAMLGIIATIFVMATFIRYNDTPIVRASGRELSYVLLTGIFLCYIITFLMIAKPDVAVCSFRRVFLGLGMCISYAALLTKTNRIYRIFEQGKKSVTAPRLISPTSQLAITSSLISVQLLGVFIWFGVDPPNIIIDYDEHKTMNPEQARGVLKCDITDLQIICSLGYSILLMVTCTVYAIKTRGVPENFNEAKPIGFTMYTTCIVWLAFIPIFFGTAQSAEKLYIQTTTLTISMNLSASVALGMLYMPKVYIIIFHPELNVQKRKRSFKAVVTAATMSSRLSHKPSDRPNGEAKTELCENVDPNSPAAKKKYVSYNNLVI

[22] = target: Metabotropic glutamate receptor 8 (Homo sapiens) (UniProt O00222); experiment: Activity at human mGluR8 assessed as fold shifting of glutamate-induced response to left

Row | Compound | EC50 [1] [nM] | EC50 [2] [nM] | Emax [5] [%] | Emax [6] [%] | also measured
1 | COc1cc(NC(=O)c2ccccn2)ncn1 | > 10000 | > 10000 | – | – | –
2 | COc1ccc(NC(=O)c2ccccn2)cc1Cl | 1100 | 740 | 161 | 108 | fold change (FC) [3]: 12; fold change (FC) [4]: 7.2
3 | O=C(Nc1cccc(Cl)c1)c1ccco1 | > 5000 | – | – | – | fold change (FC) [4]: 5
4 | Cc1cc(NC(=O)c2ccco2)ccc1Br | > 5000 | – | – | – | fold change (FC) [4]: 4.3
5 | O=C(Nc1cccc(OC(F)F)c1)c1ccccn1 | – | – | 235 | 113 | Activity [7]: inactive; Activity [8]: > 10 µM; AUC [9]: 976 ng·h/mL; Fu (Plasma [10]): 4%; Cmax [11]: 1680 ng/mL; t1/2 (Plasma [12]): 15.6 min; remaining at 1 h [13]: 1.4%; Activity [14]: inactive; CL/F [15]: 1420 mL/min/kg; remaining at 1 h [16]: 2.4%; Activity [17]: inactive; Cmax (Plasma [18]): 188 ng/mL; Fu (Plasma [19]): 5.8%; AUC (Plasma [20]): 99 ng·h/mL; t1/2 (Brain): 23.4 min; Activity [21]: inactive
6 | O=C(Nc1ccc(Cl)c(Cl)c1)C1CCCCC1 | > 10000 | – | – | – | –
7 | O=C(Nc1ccc(Cl)c(C(F)(F)F)c1)c1ccccn1 | 2100 | 1700 | 47 | 41 | fold change (FC) [3]: 2.1; fold change (FC) [4]: 1.8
8 | O=C(Nc1ccc(Cl)c(Cl)c1)c1cnccn1 | > 10000 | – | – | – | –
9 | O=C(Nc1cccc(OC(F)(F)F)c1)c1ccccn1 | – | – | 132 | 75 | Fu (Plasma [10]): 0.8%; remaining at 1 h [13]: 20%; remaining at 1 h [16]: 22%; Fu (Plasma [19]): 1.6%
10 | O=C(Nc1ccc(Cl)c(Cl)c1)c1ccco1 | > 5000 | – | 135 | – | –
11 | N#Cc1ccc(NC(=O)c2ccccn2)cc1C(F)(F)F | > 10000 | > 10000 | – | – | –
12 | O=C(Nc1cccc(Cl)c1)c1ccccn1 | 1100 | 290 | 227 | 124 | fold change (FC) [3]: 31.4; fold change (FC) [4]: 18.1
13 | O=C(Nc1ccc(Cl)c(Cl)c1)c1ccsc1 | > 10000 | – | – | – | –
14 | O=C(Nc1ccc(Cl)c(Cl)c1)c1cc2ccccc2o1 | > 10000 | – | – | – | –
15 | O=C(Nc1cccc(C(F)(F)F)c1)c1ccccn1 | – | – | 150 | 81 | Fu (Plasma [10]): 1.3%; remaining at 1 h [13]: 19%; remaining at 1 h [16]: 26%; Fu (Plasma [19]): 2.9%
16 | O=C(Nc1ccc(Cl)c(Cl)c1)c1ccc(-c2ccccc2)o1 | > 10000 | – | – | – | –

Row | Compound | EC50 [1] [nM] | EC50 [2] [nM] | Emax [5] [%] | Emax [6] [%] | also measured
17 | O=C(Nc1ccc(Cl)c(Cl)c1)c1ccncn1 | 2800 | – | 83 | – | –
18 | O=C(Nc1ccc(Cl)c(Cl)c1)c1ccccn1 | 1400 | – | 80 | – | –
19 | O=C(Nc1ccccc1)[C@]12C[C@H]1/C(=N\O)c1ccccc1O2 | – | 2030 | 251 | 88 | fold change (FC) [3]: 8.8
20 | Cn1cccc1C(=O)Nc1ccc(Cl)c(Cl)c1 | > 10000 | – | – | – | –
21 | COc1nc(NC(=O)c2ccccn2)ccc1Cl | > 5000 | – | 95 | – | –
22 | O=C(Nc1ccc(Cl)c(Cl)c1)c1ccno1 | > 10000 | – | – | – | –
23 | O=C(Nc1ccc2c(c1)OCO2)c1ccccn1 | > 10000 | 500 | 90 | 50 | –
24 | COc1ccc(NC(=O)c2ccccn2)cc1OC | > 5000 | 2400 | 164 | 102 | –
25 | O=C(Nc1ccc(Cl)c(Cl)c1)c1ccccc1 | > 10000 | – | – | – | –
26 | COc1cc(NC(=O)c2ccccn2)ccc1F | 780 | 370 | 207 | 107 | Activity [7]: inactive; Activity [8]: inactive; Fu (Plasma [10]): 5.1%; remaining at 1 h [13]: 6.3%; fold change (FC) [3]: 26.7; fold change (FC) [4]: 17.5; Activity [14]: inactive; remaining at 1 h [16]: 3%; Activity [17]: inactive; Fu (Plasma [19]): 6.5%; Activity [22]: inactive; Activity [21]: inactive
27 | O=C(Nc1cccc(C(F)(F)F)n1)c1ccccn1 | > 10000 | > 10000 | – | – | –
28 | O=C(Nc1ccc(F)c(C(F)(F)F)c1)c1ccccn1 | 1500 | 1000 | 54 | 42 | fold change (FC) [3]: 2.7; fold change (FC) [4]: 2.1
29 | COc1cc(NC(=O)c2ccccn2)ccc1Cl | – | – | 182 | 109 | Activity [7]: inactive; Activity [8]: 5.1 µM; AUC [9]: 705 ng·h/mL; Fu (Plasma [10]): 2.2%; Cmax [11]: 1580 ng/mL; t1/2 (Plasma [12]): 114 min; remaining at 1 h [13]: 1.8%; fold change (FC) [3]: 35.3; fold change (FC) [4]: 28.1; Activity [14]: inactive; CL/F [15]: 894 mL/min/kg; remaining at 1 h [16]: 5.3%; Activity [17]: inactive; Cmax (Plasma [18]): 154 ng/mL; Fu (Plasma [19]): 2.4%; fold change (FC) [22]: 2.7; AUC (Plasma [20]): 173 ng·h/mL; t1/2 (Brain): 9 min; Activity [21]: inactive
30 | COc1cc(NC(=O)c2ccccn2)ccc1C | 560 | 210 | 178 | 121 | fold change (FC) [3]: 35.3; fold change (FC) [4]: 16.8
31 | O=C(Nc1ccc(Cl)c(Cl)c1)c1ccc(Br)o1 | 4100 | – | 62 | – | –
